In ChEMBL document CHEMBL1134534, “Phenylpiperazinylalkylamino substituted pyridazinones as potent alpha(1) adrenoceptor antagonists” (J Med Chem, 2001):
Calls of active or inactive are those of the source. The calls are words filed in the database; no cut-off is given here.

Columns and labels:
[1] = molecular target: T1, Alpha-1A adrenergic receptor (Homo sapiens, UniProt P35348); assay: Binding affinity towards human cloned alpha-1A-adrenoceptor using [3H]prazosin as radioligand
T1 sequence (P35348 whole entry): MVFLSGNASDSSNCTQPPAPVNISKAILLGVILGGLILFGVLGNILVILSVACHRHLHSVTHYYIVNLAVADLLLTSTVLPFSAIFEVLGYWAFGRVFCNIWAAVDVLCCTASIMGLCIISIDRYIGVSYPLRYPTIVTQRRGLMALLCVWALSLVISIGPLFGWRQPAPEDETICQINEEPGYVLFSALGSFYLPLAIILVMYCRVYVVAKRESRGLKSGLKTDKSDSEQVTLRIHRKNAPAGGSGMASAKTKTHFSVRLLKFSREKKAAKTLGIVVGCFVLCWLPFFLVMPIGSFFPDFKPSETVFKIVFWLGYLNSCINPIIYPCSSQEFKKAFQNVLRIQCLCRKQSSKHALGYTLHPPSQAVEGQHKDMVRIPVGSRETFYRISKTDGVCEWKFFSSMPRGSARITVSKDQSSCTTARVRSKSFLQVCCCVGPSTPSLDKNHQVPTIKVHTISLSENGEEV

[2] = molecular target: T2, Alpha-1D adrenergic receptor (Homo sapiens, UniProt P25100); assay: Binding affinity towards human cloned alpha-1D-adrenoceptor using [3H]prazosin as radioligand
T2 sequence (P25100 whole entry): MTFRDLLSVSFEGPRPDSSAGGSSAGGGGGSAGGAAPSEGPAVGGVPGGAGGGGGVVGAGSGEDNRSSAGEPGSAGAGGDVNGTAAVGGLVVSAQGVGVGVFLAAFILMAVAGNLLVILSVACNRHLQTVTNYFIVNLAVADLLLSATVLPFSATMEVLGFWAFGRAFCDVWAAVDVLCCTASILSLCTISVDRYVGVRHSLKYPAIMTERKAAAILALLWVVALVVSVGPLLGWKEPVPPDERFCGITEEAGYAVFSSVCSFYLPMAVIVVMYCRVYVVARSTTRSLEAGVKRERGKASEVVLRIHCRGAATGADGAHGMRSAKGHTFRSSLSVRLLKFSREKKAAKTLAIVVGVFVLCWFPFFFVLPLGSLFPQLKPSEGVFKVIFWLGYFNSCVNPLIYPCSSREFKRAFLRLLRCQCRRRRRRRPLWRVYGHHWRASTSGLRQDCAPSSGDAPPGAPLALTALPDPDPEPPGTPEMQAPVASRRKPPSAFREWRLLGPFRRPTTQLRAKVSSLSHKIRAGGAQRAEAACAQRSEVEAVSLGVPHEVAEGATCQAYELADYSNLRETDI

[3] = molecular target: T3, 5-hydroxytryptamine receptor 1A (Homo sapiens, UniProt P08908); assay: Binding affinity towards human cloned 5-hydroxytryptamine 1A receptor using [3H]8-OH-DPAT as radioligand
T3 sequence (P08908 whole entry): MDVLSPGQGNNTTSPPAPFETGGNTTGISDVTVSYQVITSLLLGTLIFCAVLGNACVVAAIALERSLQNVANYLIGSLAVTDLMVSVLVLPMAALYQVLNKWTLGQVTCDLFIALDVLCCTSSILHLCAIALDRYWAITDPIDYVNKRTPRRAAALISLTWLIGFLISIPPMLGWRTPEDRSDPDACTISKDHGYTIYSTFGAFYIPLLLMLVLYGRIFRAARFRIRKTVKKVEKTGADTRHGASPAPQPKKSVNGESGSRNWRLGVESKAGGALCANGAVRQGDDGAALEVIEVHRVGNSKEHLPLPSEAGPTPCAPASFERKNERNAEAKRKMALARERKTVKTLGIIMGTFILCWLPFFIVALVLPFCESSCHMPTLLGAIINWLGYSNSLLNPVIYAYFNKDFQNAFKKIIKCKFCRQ

[4] = molecular target: T4, Alpha-1A adrenergic receptor (Homo sapiens) (UniProt P35348); assay: Experimental binding affinity for alpha-1A-adrenergic receptor
T4 sequence (whole entry): T1 sequence (P35348 whole entry)
Procedure, shortened: (§1)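 Membranes (30 µg protein) from CHO cells stably transfected with each human α1 subtype. Nonspecific binding defined with 10 µM phentolamine. Filtration. IC50 from curve fit, converted to Ki by Cheng–Prusoff. Triplicates; 2–3 experiments.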

[5] = molecular target: T5, Alpha-1B adrenergic receptor (Homo sapiens, UniProt P35368); assay: Binding affinity towards human cloned alpha-1B-adrenoceptor using [3H]prazosin as radioligand
T5 sequence (P35368 whole entry): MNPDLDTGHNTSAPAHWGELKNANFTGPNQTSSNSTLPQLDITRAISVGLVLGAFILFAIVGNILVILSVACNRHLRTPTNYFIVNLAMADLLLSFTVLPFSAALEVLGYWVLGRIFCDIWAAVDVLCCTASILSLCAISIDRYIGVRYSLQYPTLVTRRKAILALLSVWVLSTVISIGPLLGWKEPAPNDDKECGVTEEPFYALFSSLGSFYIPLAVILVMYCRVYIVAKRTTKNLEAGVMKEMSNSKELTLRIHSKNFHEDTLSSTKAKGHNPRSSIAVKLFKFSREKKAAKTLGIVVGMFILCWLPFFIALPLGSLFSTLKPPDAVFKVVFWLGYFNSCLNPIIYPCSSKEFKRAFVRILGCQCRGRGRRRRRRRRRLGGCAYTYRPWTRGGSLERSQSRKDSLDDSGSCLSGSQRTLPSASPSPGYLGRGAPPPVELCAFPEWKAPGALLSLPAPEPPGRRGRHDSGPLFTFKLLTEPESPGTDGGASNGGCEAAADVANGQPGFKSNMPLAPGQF

[6] = molecular target: T6, Alpha-1D adrenergic receptor (Homo sapiens) (UniProt P25100); assay: Experimental binding affinity for alpha-1D-adrenergic receptor; procedure, shortened: as §1
T6 sequence (whole entry): T2 sequence (P25100 whole entry)

[7] = molecular target: T7, Alpha-1B adrenergic receptor (Homo sapiens) (UniProt P35368); assay: Experimental binding affinity for alpha-1B-adrenergic receptor; procedure, shortened: as §1
T7 sequence (whole entry): T5 sequence (P35368 whole entry)

[8] = molecular target: T3, 5-hydroxytryptamine receptor 1A; assay: Ability to influence the binding of [35S]GTP-gamma-S, to HeLa cell membranes expressing the human 5-hydroxytryptamine 1A receptor; type: functional
Procedure, shortened: (§2)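 Membranes from HeLa cells stably expressing human 5-HT1A, in 20 mM HEPES, 3 mM MgSO4, 120 mM NaCl pH 7.4. Preincubated 20 min at 30 °C with 30 µM GDP and compound (100 µM to 0.1 nM), then [35S]GTPγS (150–250 pM) added for a further 30 min at 30 °C. Nonspecific binding defined with 10 µM GTPγS. Filtration, scintillation counting. pEC50 from nonlinear curve fit; 2–3 experiments.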

[9] = molecular target: T8, 5-hydroxytryptamine receptor 1A (Homo sapiens) (UniProt P08908); assay: Percent of maximum effect on binding of [35S]GTP-gamma-S, to HeLa cell membranes expressing the human 5-hydroxytryptamine 1A receptor; type: functional
T8 sequence (whole entry): T3 sequence (P08908 whole entry)
Procedure, shortened: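 [35S]GTPγS binding on human 5-HT1A-expressing HeLa membranes, with 30 µM GDP, compound 100 µM–0.1 nM, 20 min then 30 min at 30 °C. Stimulation given as percent increase over basal, with the maximal 5-HT response set to 100%. Emax taken from the nonlinear curve fit; 2–3 experiments.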

[10] = molecular target: T8, 5-hydroxytryptamine receptor 1A (Homo sapiens); assay: Ability to influence the binding of [35S]GTP-gamma-S, to HeLa cell membranes expressing the human 5-hydroxytryptamine 1A receptor; Not active; type: functional; procedure, shortened: as §2

| SMILES | Ki [1] | Ki [2] | Ki [3] | pK1a [4] | Ki [5] | pK1d [6] | pK1b [7] | EC50 [8] | Effect [9] | NA [10] |
| --- | --- | --- | --- | --- | --- | --- | --- | --- | --- | --- |
| COc1ccccc1N1CCN(CCCNc2c(C(C)=O)c(-c3ccccc3)nn(C)c2=O)CC1 | 1.51 nM | 4.32 nM | 134 nM | 8.82 | 20.3 nM | 8.37 | 7.69 | – | – | – |
| COc1ccccc1N1CCN(CCNc2cc(C)nn(C)c2=O)CC1 | 18.6 nM | 17.7 nM | 32.1 nM | 7.73 | 33.1 nM | 7.75 | 7.48 | – | – | – |
| COc1ccccc1N1CCN(CCCNc2c(C(C)=O)c(C)nn(C)c2=O)CC1 | 0.89 nM | 34.5 nM | 1.48 nM | 9.09 | 53.4 nM | 7.46 | 7.27 | 1.58 nM | 17% | – |
| COc1ccc(Cl)cc1N1CCN(CCCNc2c(C(C)=O)c(-c3ccccc3)nn(C)c2=O)CC1 | 0.44 nM | 3.92 nM | 1000 nM | 8.64 | 1.44 nM | 8.41 | 8.85 | – | – | – |
| COc1ccccc1N1CCN(CCNc2c(C(C)=O)c(-c3ccccc3)nn(C)c2=O)CC1 | 0.63 nM | 0.13 nM | 2.47 nM | 9.46 | 3.29 nM | 9.89 | 8.48 | – | – | inactive |
| COc1ccc(Cl)cc1N1CCN(CCNc2c(C(C)=O)c(-c3ccccc3)nn(C)c2=O)CC1 | 0.28 nM | 0.41 nM | 76.2 nM | 9.55 | 3.95 nM | 9.39 | 8.4 | – | – | – |
| COc1ccc(Cl)cc1N1CCN(CCCNc2c(C(C)=O)c(C)nn(C)c2=O)CC1 | 0.53 nM | 5.34 nM | 11.2 nM | 9.29 | 8.04 nM | 8.27 | 8.1 | – | – | – |
| COc1ccccc1N1CCN(CCNc2c(C(C)=O)c(C)nn(C)c2=O)CC1 | 2.29 nM | 3.2 nM | 13 nM | 8.64 | 49.8 nM | 8.5 | 7.3 | – | – | – |
| COc1ccc(Cl)cc1N1CCN(CCCCNc2c(C(C)=O)c(C)nn(C)c2=O)CC1 | 2.99 nM | 5.96 nM | 1.39 nM | 8.52 | 49.1 nM | 8.3 | 7.39 | – | – | – |
| CC(=O)c1c(-c2ccccc2)nn(C)c(=O)c1NCCN1CCN(c2ccccc2F)CC1 | 0.32 nM | 0.49 nM | 24.1 nM | 9.49 | 3.77 nM | 9.31 | 8.42 | – | – | – |
| COc1ccccc1N1CCN(c2c(C(C)=O)c(-c3ccccc3)nn(C)c2=O)CC1 | 163 nM | > 10000 nM | > 1000 nM | 6.79 | 259 nM | 5 | 6.59 | – | – | – |
| CCCN(CCC)C1CCc2cccc(O)c2C1 (centres undefined) [8-OH-DPAT] | – | – | – | – | 5980 nM | – | – | – | 100% | – |
| COc1ccc(Cl)cc1N1CCN(CCCNc2cc(-c3ccccc3)nn(C)c2=O)CC1 | 2 nM | 2.92 nM | > 1000 nM | 8.7 | 2.01 nM | 8.53 | 8.7 | – | – | – |
| CCC(=O)c1c(-c2ccccc2)nn(C)c(=O)c1NCCN1CCN(c2ccccc2OC)CC1 | 0.19 nM | 0.25 nM | 4.06 nM | 9.72 | 1.45 nM | 9.6 | 8.84 | 2.51 nM | 19% | – |
| CC(=O)c1c(-c2ccccc2)nn(C)c(=O)c1NCCN1CCN(c2ccccc2Cl)CC1 | 0.3 nM | 0.25 nM | 11.6 nM | 9.52 | 0.75 nM | 9.6 | 9.12 | – | – | – |
| COc1ccccc1N1CCN(CCNc2c(C(=O)C(C)C)c(-c3ccccc3)nn(C)c2=O)CC1 | 0.18 nM | 0.43 nM | 10.2 nM | 9.74 | 0.64 nM | 9.37 | 9.19 | – | – | inactive |
| COc1ccccc1N1CCN(CCCNc2cc(-c3ccccc3)nn(C)c2=O)CC1 | 2.59 nM | 11.8 nM | 127 nM | 8.59 | 5.51 nM | 7.93 | 8.26 | – | – | – |
| COc1ccccc1N1CCN(CCNc2cc(-c3ccccc3)nn(C)c2=O)CC1 | 0.22 nM | 11.8 nM | 14 nM | 9.66 | 2.01 nM | 7.93 | 8.7 | – | – | – |
| COc1ccc(Cl)cc1N1CCN(CCNc2cc(-c3ccccc3)nn(C)c2=O)CC1 | 1 nM | 1.07 nM | 322 nM | 9 | 1.76 nM | 8.97 | 8.75 | – | – | – |
